pKd: −log10 of the molar value.
Assays:
[1] = biological target: Cyclin-dependent kinase 7 (Homo sapiens, UniProt P50613); assay: Binding affinity to full length human CDK7 (M1 to L344 residues) expressed in mammalian expression system by KINOMEscan assay
HT-29 [2] = assay: Induction of apoptosis in human HT-29 cells assessed as early apoptotic cells at 50 uM after 48 hrs by Annexin-V-FITC/propidium iodide staining based flow cytometry (reference value: 1%); format: functional
[3] = biological target: Tyrosine-protein kinase receptor UFO (Homo sapiens, UniProt P30530); assay: Binding affinity to human AXL (R497 to Y821 residues) expressed in bacterial expression system by KINOMEscan assay
[4] = system: Mast/stem cell growth factor receptor Kit (Homo sapiens), P10721 [V559D,T670I]; assay: Inhibition of human KIT (I571 to D952 residues) V559D/T670I double mutant expressed in bacterial expression system assessed as residual activity at 5 uM by KINOMEscan assay relative to control
[5] = biological target: Casein kinase I isoform delta (Homo sapiens, UniProt P48730); assay: Binding affinity to full length human CSNK1D (M1 to K409 residues) expressed in bacterial expression system by KINOMEscan assay
[6] = biological target: Mitogen-activated protein kinase 3 (Homo sapiens, UniProt P27361); assay: Binding affinity to full length human ERK1 (M1 to P379 residues) expressed in bacterial expression system by KINOMEscan assay
SW-620 [7] = assay: Induction of apoptosis in human SW620 cells assessed as increase in PARP activation after 48 hrs by Western blot analysis; format: functional, cell-based
[8] = biological target: MAP kinase-interacting serine/threonine-protein kinase 1 (Homo sapiens, UniProt Q9BUB5); assay: Inhibition of full length human MKNK1 (M1 to L424 residues) expressed in mammalian expression system assessed as residual activity at 5 uM by KINOMEscan assay relative to control
Focal adhesion kinase 1 = Focal adhesion kinase 1 (Homo sapiens, UniProt Q05397); assay: Binding affinity to human FAK (D402 to R696 residues) expressed in bacterial expression system by KINOMEscan assay
[9] = biological target: Cyclin-dependent kinase 3 (Homo sapiens, UniProt Q00526); assay: Binding affinity to full length human CDK3 (M1 to H305 residues) expressed in bacterial expression system by KINOMEscan assay
SW-620 [10] = assay: Cell cycle arrest in human SW620 cells assessed as increase in accumulation at G2/M-phase after 48 hrs by propidium iodide staining based flow cytometry; format: functional
HT-29 [11] = assay: Induction of apoptosis in human HT-29 cells assessed as necrotic cells at 75 uM after 48 hrs by Annexin-V-FITC/propidium iodide staining based flow cytometry (reference value: 1.6%); format: functional
[12] = biological target: NUAK family SNF1-like kinase 2 (Homo sapiens, UniProt Q9H093); assay: Binding affinity to human SNARK (P22 to A333 residues) expressed in mammalian expression system by KINOMEscan assay
[13] = biological target: Atypical kinase COQ8A, mitochondrial (Homo sapiens, UniProt Q8NI60); assay: Binding affinity to full length human ADCK3 (M280 to Q647 residues) expressed in bacterial expression system by KINOMEscan assay
SW-620 [14] = assay: Effect on total 4EBP1 expression in human SW620 cells up to 75 uM after 48 hrs by Western blot analysis; format: ADME, cell-based; settings: sw-620, 48 h
Summary of the method: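 HT29 or SW620 cells were treated at 0, 25, 50 and 75 μM for 48 h and lysed in RIPA with protease and phosphatase inhibitors. Protein was quantified by BCA. 50 μg lysate was run on 8–15% SDS-PAGE and transferred to PVDF. Blocking was 5% BSA/TBST for 2 h; primary antibodies were applied overnight at 4 °C, then HRP secondary 1 h at room temperature.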

[15] = system: Mast/stem cell growth factor receptor Kit (Homo sapiens), P10721 [D816V]; assay: Inhibition of human KIT (I571 to D952 residues) D816V mutant expressed in bacterial expression system assessed as residual activity at 5 uM by KINOMEscan assay relative to control
[16] = biological target: Serine/threonine-protein kinase pim-2 (Homo sapiens, UniProt Q9P1W9); assay: Inhibition of human PIM2 (M1 to E291 residues) expressed in bacterial expression system assessed as residual activity at 5 uM by KINOMEscan assay relative to control
HT-29 [17] = assay: Cell cycle arrest in human HT-29 cells assessed as accumulation at S-phase at 50 uM after 48 hrs by propidium iodide staining based flow cytometry (reference value: 37.82%); format: functional
[18] = biological target: Serine/threonine-protein kinase DCLK1 (Homo sapiens, UniProt O15075); assay: Binding affinity to partial length human DCAMKL1 (L270 to A662 residues) expressed in mammalian expression system by KINOMEscan assay
[19] = biological target: Tyrosine-protein kinase JAK2 (Homo sapiens, UniProt O60674); assay: Inhibition of human JAK2 JH1 catalytic domain (A829 to G1132 residues) expressed in mammalian expression system assessed as residual activity at 5 uM by KINOMEscan assay relative to control
[20] = biological target: Dual specificity mitogen-activated protein kinase kinase 2 (Homo sapiens, UniProt P36507); assay: Binding affinity to full length human MEK2 (M1 to V400 residues) expressed in mammalian expression system by KINOMEscan assay
HT-29 [21] = assay: Induction of apoptosis in human HT-29 cells assessed as live cells at 50 uM after 48 hrs by Annexin-V-FITC/propidium iodide staining based flow cytometry (reference value: 93.2%); format: functional
[22] = biological target: Tyrosine-protein kinase receptor UFO (Homo sapiens) (UniProt P30530); assay: Inhibition of human AXL (R497 to Y821 residues) expressed in bacterial expression system assessed as residual activity at 5 uM by KINOMEscan assay relative to control
SW-620 [23] = assay: Induction of apoptosis in human SW620 cells assessed as necrotic cells at 25 uM after 48 hrs by Annexin-V-FITC/propidium iodide staining based flow cytometry (reference value: 0.9%); format: functional
[24] = biological target: Mitogen-activated protein kinase kinase kinase 4 (Homo sapiens, UniProt Q9Y6R4); assay: Inhibition of human MAP3K4 (G1319 to E1608 residues) expressed in bacterial expression system assessed as residual activity at 5 uM by KINOMEscan assay relative to control
HT-29 [25] = assay: Induction of apoptosis in human HT-29 cells assessed as live cells at 25 uM after 48 hrs by Annexin-V-FITC/propidium iodide staining based flow cytometry (reference value: 93.2%); format: functional
[26] = biological target: Cyclin-dependent kinase 19 (Homo sapiens, UniProt Q9BWU1); assay: Inhibition of human CDK11 (M1 to N360 residues) expressed in bacterial expression system assessed as residual activity at 5 uM by KINOMEscan assay relative to control
[27] = biological target: Serine/threonine-protein kinase B-raf (Homo sapiens, UniProt P15056, V600E); assay: Binding affinity to human BRAF (S429 to E741 residues) V600E mutant expressed in mammalian expression system by KINOMEscan assay
[28] = biological target: ALK tyrosine kinase receptor (Homo sapiens, UniProt Q9UM73); assay: Inhibition of human ALK (I1088 to E1409 residues) expressed in mammalian expression system assessed as residual activity at 5 uM by KINOMEscan assay relative to control

Sequence of Serine/threonine-protein kinase DCLK1 (O15075 whole entry, the tested form may be a part): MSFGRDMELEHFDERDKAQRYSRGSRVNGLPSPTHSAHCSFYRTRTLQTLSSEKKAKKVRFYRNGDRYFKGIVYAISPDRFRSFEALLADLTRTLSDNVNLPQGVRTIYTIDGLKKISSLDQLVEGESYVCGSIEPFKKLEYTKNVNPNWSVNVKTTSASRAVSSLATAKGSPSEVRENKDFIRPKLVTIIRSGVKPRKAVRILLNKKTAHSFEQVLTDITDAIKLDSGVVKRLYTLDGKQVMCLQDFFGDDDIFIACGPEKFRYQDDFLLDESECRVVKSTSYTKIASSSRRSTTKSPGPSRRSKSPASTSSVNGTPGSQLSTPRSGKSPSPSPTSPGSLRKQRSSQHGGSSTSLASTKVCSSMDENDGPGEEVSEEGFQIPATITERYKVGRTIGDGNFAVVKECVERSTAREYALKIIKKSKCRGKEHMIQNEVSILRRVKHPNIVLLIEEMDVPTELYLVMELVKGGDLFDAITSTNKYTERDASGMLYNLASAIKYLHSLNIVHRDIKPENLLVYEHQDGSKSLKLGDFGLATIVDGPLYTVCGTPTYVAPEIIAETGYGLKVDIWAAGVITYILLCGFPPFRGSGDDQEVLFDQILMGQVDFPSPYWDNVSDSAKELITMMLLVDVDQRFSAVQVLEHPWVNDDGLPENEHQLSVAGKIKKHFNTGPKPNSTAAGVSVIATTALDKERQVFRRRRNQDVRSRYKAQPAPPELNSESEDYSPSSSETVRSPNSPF
Sequence of Tyrosine-protein kinase receptor UFO (Homo sapiens) (P30530 whole entry, the tested form may be a part): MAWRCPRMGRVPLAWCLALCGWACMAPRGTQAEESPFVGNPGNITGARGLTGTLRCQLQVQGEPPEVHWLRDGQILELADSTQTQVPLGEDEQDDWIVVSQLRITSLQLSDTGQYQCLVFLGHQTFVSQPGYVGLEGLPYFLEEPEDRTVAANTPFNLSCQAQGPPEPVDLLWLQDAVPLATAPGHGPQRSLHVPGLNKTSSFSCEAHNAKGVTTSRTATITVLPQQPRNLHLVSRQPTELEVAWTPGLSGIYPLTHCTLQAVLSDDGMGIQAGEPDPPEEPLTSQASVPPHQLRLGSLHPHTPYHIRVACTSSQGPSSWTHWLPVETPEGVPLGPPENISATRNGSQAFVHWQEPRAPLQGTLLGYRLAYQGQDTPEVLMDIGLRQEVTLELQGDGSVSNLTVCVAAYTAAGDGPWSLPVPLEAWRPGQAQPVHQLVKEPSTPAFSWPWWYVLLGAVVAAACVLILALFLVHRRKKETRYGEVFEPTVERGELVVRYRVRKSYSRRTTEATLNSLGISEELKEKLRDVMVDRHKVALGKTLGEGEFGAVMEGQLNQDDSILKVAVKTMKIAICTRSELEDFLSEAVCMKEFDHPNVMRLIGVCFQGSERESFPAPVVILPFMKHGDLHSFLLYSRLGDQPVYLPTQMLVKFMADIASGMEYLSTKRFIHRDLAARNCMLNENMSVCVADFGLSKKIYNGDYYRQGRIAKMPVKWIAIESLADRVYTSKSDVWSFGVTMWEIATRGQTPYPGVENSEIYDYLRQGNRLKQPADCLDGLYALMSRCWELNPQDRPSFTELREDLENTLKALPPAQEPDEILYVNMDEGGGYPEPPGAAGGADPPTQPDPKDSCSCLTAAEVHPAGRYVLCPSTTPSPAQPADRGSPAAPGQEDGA
Sequence of Tyrosine-protein kinase receptor UFO (P30530 whole entry, the tested form may be a part): as above
Sequence of Mast/stem cell growth factor receptor Kit (Homo sapiens), P10721 [D816V] (P10721 whole entry D816V, the tested form may be a part): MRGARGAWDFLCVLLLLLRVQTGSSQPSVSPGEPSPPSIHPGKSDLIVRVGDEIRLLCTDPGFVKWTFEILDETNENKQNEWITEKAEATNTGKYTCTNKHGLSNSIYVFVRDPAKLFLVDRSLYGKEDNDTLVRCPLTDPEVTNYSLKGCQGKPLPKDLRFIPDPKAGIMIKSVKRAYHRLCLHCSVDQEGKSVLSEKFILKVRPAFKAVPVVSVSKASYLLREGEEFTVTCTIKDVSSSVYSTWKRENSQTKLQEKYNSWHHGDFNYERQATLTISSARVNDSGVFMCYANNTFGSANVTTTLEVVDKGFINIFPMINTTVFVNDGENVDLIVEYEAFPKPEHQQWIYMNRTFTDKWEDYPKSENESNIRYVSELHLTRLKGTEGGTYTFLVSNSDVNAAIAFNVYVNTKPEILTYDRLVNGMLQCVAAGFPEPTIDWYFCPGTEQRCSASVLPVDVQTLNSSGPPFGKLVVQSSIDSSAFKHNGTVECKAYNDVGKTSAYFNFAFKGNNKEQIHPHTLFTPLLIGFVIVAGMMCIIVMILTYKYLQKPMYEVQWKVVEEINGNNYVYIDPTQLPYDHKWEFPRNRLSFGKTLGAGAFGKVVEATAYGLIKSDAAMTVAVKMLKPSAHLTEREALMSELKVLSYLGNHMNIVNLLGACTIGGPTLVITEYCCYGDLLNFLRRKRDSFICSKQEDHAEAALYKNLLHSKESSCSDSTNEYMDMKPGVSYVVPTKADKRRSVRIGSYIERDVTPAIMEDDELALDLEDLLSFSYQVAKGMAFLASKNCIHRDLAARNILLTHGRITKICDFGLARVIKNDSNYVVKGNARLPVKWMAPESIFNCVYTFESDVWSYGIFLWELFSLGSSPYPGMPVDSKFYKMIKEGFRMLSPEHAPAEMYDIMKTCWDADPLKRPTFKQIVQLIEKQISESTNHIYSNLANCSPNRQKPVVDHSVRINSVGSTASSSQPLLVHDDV
Sequence of Casein kinase I isoform delta (P48730 whole entry, the tested form may be a part, canonical isoform): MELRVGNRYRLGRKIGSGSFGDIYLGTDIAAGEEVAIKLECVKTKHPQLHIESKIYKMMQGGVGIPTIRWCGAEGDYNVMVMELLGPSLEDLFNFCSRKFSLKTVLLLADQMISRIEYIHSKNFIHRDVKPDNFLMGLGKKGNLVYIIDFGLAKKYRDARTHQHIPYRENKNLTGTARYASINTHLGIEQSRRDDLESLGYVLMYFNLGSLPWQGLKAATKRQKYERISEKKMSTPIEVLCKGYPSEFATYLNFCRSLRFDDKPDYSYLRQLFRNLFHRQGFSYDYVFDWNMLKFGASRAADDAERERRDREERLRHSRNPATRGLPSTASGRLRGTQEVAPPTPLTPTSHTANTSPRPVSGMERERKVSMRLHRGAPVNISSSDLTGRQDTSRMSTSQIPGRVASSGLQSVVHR
Sequence of Serine/threonine-protein kinase pim-2 (Q9P1W9 whole entry, looked up, the tested form may be a part): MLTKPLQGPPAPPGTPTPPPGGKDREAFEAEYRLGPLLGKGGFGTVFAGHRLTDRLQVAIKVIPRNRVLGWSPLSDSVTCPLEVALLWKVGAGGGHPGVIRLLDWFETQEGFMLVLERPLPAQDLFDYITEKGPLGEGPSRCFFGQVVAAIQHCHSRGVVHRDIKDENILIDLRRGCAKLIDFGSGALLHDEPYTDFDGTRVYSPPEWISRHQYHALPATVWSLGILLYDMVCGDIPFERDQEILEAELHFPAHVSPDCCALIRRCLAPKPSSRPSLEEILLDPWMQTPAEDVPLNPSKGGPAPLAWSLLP
Sequence of MAP kinase-interacting serine/threonine-protein kinase 1 (Q9BUB5 whole entry, looked up, the tested form may be a part): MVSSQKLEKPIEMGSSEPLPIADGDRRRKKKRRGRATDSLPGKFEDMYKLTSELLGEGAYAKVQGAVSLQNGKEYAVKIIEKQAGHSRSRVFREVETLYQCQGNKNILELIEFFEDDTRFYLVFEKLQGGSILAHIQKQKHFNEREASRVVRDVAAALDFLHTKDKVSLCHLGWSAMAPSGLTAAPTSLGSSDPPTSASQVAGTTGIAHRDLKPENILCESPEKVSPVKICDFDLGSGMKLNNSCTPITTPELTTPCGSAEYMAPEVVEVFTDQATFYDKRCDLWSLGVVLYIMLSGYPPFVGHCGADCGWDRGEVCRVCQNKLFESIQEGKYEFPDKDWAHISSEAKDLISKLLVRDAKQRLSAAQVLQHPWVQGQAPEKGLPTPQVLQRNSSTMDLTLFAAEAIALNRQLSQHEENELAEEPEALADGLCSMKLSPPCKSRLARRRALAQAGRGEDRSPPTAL
Sequence of Cyclin-dependent kinase 7 (P50613 whole entry, the tested form may be a part): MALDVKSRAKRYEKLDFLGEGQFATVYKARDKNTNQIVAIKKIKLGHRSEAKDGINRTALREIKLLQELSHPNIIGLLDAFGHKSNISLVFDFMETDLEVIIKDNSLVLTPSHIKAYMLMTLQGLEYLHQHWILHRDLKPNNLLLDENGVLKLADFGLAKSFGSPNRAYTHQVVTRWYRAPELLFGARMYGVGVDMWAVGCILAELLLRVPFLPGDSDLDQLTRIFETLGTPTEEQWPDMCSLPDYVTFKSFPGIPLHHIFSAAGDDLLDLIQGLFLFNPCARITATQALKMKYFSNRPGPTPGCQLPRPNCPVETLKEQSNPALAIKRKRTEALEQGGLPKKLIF

CC(C)CN(C(=O)c1cccnc1)c1c2ccccc2c(=O)n2c1[nH]c1ccccc12
pKd [1]: ≤ 5.30 | Activity (HT-29 [2]): 1.7% | pKd [3]: ≤ 5.30 | Activity [4]: 98% | pKd [5]: ≤ 5.30 | pKd [6]: ≤ 5.30 | Activity (SW-620 [7]): Dose-dependent effect | Activity [8]: 97% | pKd (Focal adhesion kinase 1): ≤ 5.30 | pKd [9]: ≤ 5.30 | Activity (SW-620 [10]): Dose-dependent effect | Activity (HT-29 [11]): 18.8% | pKd [12]: ≤ 5.30 | pKd [13]: ≤ 5.30 | Activity (SW-620 [14]): Non-Toxic | Activity [15]: 100% | Activity [16]: 100% | Activity (HT-29 [17]): 35.86% | pKd [18]: ≤ 5.30 | Activity [19]: 88% | pKd [20]: ≤ 5.30 | Activity (HT-29 [21]): 80.3% | Activity [22]: 100% | Activity (SW-620 [23]): 3.1% | Activity [24]: 91% | Activity (HT-29 [25]): 88.4% | Activity [26]: 77% | pKd [27]: ≤ 5.30 | Activity [28]: 65%

— ChEMBL document CHEMBL4229410, “Facile construction of fused benzimidazole-isoquinolinones that induce cell-cycle arrest and apoptosis in colorectal cancer cells” (Bioorg Med Chem, 2018)
